Paper PMC10913580 (Nature chemistry, 2023)

Tests used:
[1] = tested on: ternary complex between CRBN and off-target ZFP91; test: NanoBRET ternary complex formation assay; assay type: cell-based; conditions: U2OS cells expressing ZFP91-NLuc and HaloTag-CRBN, 1 μM dose
Method in brief: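 U2OS stably expressing ZFP91–NLuc, transfected with HaloTag–CRBN plasmid (2 μg per 100,000 cells). After 14 h, plated at 3,000 cells/well in phenol-red-free Opti-MEM with 4% FBS. NanoBRET 618 ligand 100 nM final, 18 h; no-ligand control wells. Compound 1 μM final, 15 min; furimazine 10 μM final, 5 min. mBU = (618/460 nm emission) × 1,000, minus no-ligand control.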

ZFP91 [2] = target: T1, ZFP91 (Homo sapiens, UniProt Q96JP5+Q96SW2); test: Immunoblot of endogenous ZFP91 in H2228 cells; assay type: cell-based
Method in brief: (§1)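 Cells grown in RPMI 1640 with 10% FBS, then compound-treated. Lysis in ice-cold M-PER with protease and phosphatase inhibitors. 20–50 μg protein run on 4–12% Bis-Tris gels and transferred to nitrocellulose. Probed with anti-ZFP91 or anti-IKZF3 primary antibodies (1:1,000), then fluorescent secondaries (1:3,000).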

ZFP91 [3] = target: T1, ZFP91; test: Immunoblot of endogenous ZFP91 in Jurkat cells; assay type: cell-based
Method in brief: as §1

SALL4 = SALL4 (Homo sapiens, UniProt Q96SW2+Q9UJQ4); test: Global proteomic analysis of KELLY cells treated with PROTACs; assay type: cell-based; conditions: 100 nM
Method in brief: (§2)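 Cells were dosed with test compound at 0.1 μM or with DMSO for 5 h, then washed in PBS and snap-frozen. Lysis was in 8 M urea, 50 mM NaCl, 50 mM EPPS pH 8.5 with protease and phosphatase inhibitors, with bead beating. Digestion used LysC (1:50, 12 h, room temperature), then trypsin (1:50, 6 h, 37 °C). Label-free LC-MS followed; abundances were scaled and statistics run with limma.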

ALK = ALK (Homo sapiens, UniProt P06748+Q96SW2+Q9UM73); test: Global proteomic analysis of SU-DHL-1 cells treated with PROTACs; assay type: cell-based; conditions: 0.1 μM, 5 h
Method in brief: as §2

ZFP91 [4] = target: T1, ZFP91; test: Immunoblot of endogenous ZFP91 in SU-DHL-1 cells; assay type: cell-based
Method in brief: as §1

[5] = tested on: ZF degrons fused to eGFP in U2OS cells; test: Automated imaging assay for degradation of ZF degron-tagged eGFP; assay type: cell-based; conditions: 14 stable U2OS ZF reporter cell lines, 24 h, dosing range 4.3 nM to 6 μM
Method in brief: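 U2OS lines stably carrying lentiviral Cilantro 2 reporters (ZF degron–eGFP plus untagged mCherry) under 1 μg ml−1 puromycin. 3,000 cells/well seeded onto compound-preprinted plates; 24 h. PBS wash, 4% paraformaldehyde fix, nuclear stain, eGFP/mCherry imaging. Per-cell eGFP normalized to mCherry, well means to DMSO wells; 1 minus value gives degradation fraction, summed across doses as degradation score. Z′ from controls.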

ZFP91 and IKZF3 = test: Immunoblot of endogenous ZFP91 and IKZF3 in MM1.S cells; assay type: cell-based
Method in brief: as §1

[6] = tested on: ZF proteins and other off-targets in MOLT4 and KELLY cells; test: MS-based global proteomics of MOLT4 and KELLY cells treated with imide analogues; assay type: cell-based, human; conditions: 1 μM, 5 h
Method in brief: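 MOLT4 or Kelly cells given 1 μM compound or DMSO, 5 h. PBS-washed pellets snap-frozen, lysed in 8 M urea, 50 mM NaCl, 50 mM EPPS pH 8.5 with inhibitors by bead beating; Bradford quantitation. 50 μg protein reduced, alkylated, methanol/chloroform precipitated; LysC (1:50, 12 h, room temperature) then trypsin (1:50, 6 h, 37 °C). C18-desalted, LC–MS. Abundances scaled; limma statistics.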

N#Cc1ccc(O[C@H]2CC[C@H](NC(=O)c3ccc(N4CCC(CN5CCN(c6cc7c(cc6F)C(=O)N(C6CCC(=O)NC6=O)C7=O)CC5)CC4)nn3)CC2)cc1Cl (some centres unmarked) [ARV110]
BRET signal, ternary complex formation between CRBN and ZFP91 [1]: reduced ternary complex formation with off-target ZFP91

Cc1cc(Nc2ncc(Cl)c(Nc3ccccc3S(=O)(=O)C(C)C)n2)c(OC(C)C)cc1C1CCN(CC(=O)NCCNc2cccc3c2C(=O)N(C2CCC(=O)NC2=O)C3=O)CC1 (centres unmarked) [MS4078]
off-target degradation of endogenous ZFP91 (immunoblot) (ZFP91 [2]): off-target degradation of endogenous ZF proteins ZFP91 | off-target degradation of endogenous ZFP91 (immunoblot) (ZFP91 [3]): off-target degradation of endogenous ZF protein ZFP91 | degradation of SALL4 (global proteomics) (SALL4): induced degradation of SALL4 | degradation of ALK (global proteomics) (ALK): induced degradation of ALK | off-target degradation of endogenous ZFP91 (immunoblot) (ZFP91 [4]): off-target degradation of endogenous ZF proteins ZFP91 | degradation of ZF degron-tagged eGFP (off-target ZF degradation) [5]: had a high level of off-target ZF degradation

Nc1ccc2c(c1)C(=O)N(C1CCC(=O)NC1=O)C2=O (centres unmarked) [compound 8, 5-aminothalidomide]
degradation of endogenous ZFP91 and IKZF3 (immunoblot) (ZFP91 and IKZF3): decrease in overall degradation potency as compared to pomalidomide

CC[C@H](C(=O)N1CCCC[C@H]1C(=O)O[C@H](CCc1ccc(OC)c(OC)c1)c1ccccc1OCC(=O)NCCCCCCOc1cccc2c1C(=O)N(C1CCC(=O)NC1=O)C2=O)c1cc(OC)c(OC)c(OC)c1 (some centres unmarked) [dTAG-13]
off-target degradation of endogenous ZFP91 (immunoblot) (ZFP91 [3]): off-target degradation of endogenous ZF protein ZFP91

Nc1cccc2c1C(=O)N(C1CCC(=O)NC1=O)C2=O (centres unmarked) [pomalidomide]
degradation of ZF proteins and other off-targets (global proteomics) [6]: triggered the degradation of several ZF proteins | degradation of ZF degron-tagged eGFP (off-target ZF degradation) [5]: degraded all 12 ZF degrons that are sensitive to it in a dose-dependent manner
